Laboratory results as given in ChEMBL document CHEMBL1122443, “Synthesis and antitumor evaluation of selected 5,6-disubstituted 1(2)H-indazole-4,7-diones” (1983).
Calls of active or inactive are those of the source. No cut-off for these calls is given here.

What was measured:
Mus musculus [1] = assay: Antitumor activity in CF1 mice bearing Ehrlich ascites carcinoma measured as percent ascrit packed cell volume at 5 mg/kg; format: functional
Procedure, shortened: (§1)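 Male CF1 mice (22–25 g) received 2 × 10⁶ Ehrlich carcinoma cells ip on day 0. Dosing was ip daily on days 1–8, with sacrifice on day 9. Ascites fluid volume per mouse and ascrit (packed cell volume) were measured for each group. Vehicle was 0.05% Tween 80, or 5% absolute EtOH in 0.05% Tween 80, used for both compound and control. 6-Mercaptopurine was the positive control.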

Mus musculus [2] = assay: Antitumor activity in CF1 mice bearing Ehrlich ascites carcinoma measured as ascites volume at 3 mg/kg; format: functional; procedure, shortened: as §1
Mus musculus [3] = assay: Antitumor activity in CF1 mice bearing Ehrlich ascites carcinoma measured as percentage inhibition at 5 mg/kg; format: functional
Procedure, shortened: (§2)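 Ehrlich ascites model in male CF1 mice (22–25 g): 2 × 10⁶ cells ip on day 0, ip dosing days 1–8, kill on day 9. Percent inhibition = 100 − [(treated volume × treated ascrit)/(control volume × control ascrit)]. Greater than 80% was taken as significant. Vehicle was 0.05% Tween 80, alone or with 5% absolute EtOH. 6-Mercaptopurine was the positive control.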

Mus musculus [4] = assay: Antitumor activity in CF1 mice bearing Ehrlich ascites carcinoma measured as ascites volume at 5 mg/kg; format: functional; procedure, shortened: as §1
Mus musculus [5] = assay: Antitumor activity in CF1 mice bearing Ehrlich ascites carcinoma measured as survivors on day 9 at 3 mg/kg; 5/6; format: functional
Mus musculus [6] = assay: Antitumor activity in CF1 mice bearing Ehrlich ascites carcinoma measured as percent ascrit packed cell volume at 3 mg/kg; format: functional; procedure, shortened: as §1
Mus musculus [7] = assay: Antitumor activity in CF1 mice bearing Ehrlich ascites carcinoma measured as survivors on day 9 at 5 mg/kg; 4/6; format: functional
Mus musculus [8] = assay: Antitumor activity in CF1 mice bearing Ehrlich ascites carcinoma measured as survivors on day 9 at 8 mg/kg; 4/6; format: functional
Mus musculus [9] = assay: Antitumor activity in CF1 mice bearing Ehrlich ascites carcinoma measured as percent ascrit packed cell volume at 8 mg/kg; format: functional; procedure, shortened: as §1
Mus musculus [10] = assay: Antitumor activity in CF1 mice bearing Ehrlich ascites carcinoma measured as percentage inhibition at 3 mg/kg; IA= inactive; format: functional, organism-based; design: dose 3 mg/kg
Procedure, shortened: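 In the Ehrlich ascites model, male CF1 mice (22–25 g) received 2 × 10⁶ cells ip on day 0 and compound ip on days 1–8, with a vehicle of 0.05% Tween 80 ± 5% EtOH. Ascites volume and ascrit were taken on day 9. % inhibition = 100 − [(vol × ascrit, treated)/(vol × ascrit, control)], with >80% taken as significant.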

Mus musculus [11] = assay: Antitumor activity in CF1 mice bearing Ehrlich ascites carcinoma measured as percentage inhibition at 8 mg/kg; format: functional; procedure, shortened: as §2
Mus musculus [12] = assay: Antitumor activity in CF1 mice bearing Ehrlich ascites carcinoma measured as ascites volume at 8 mg/kg; format: functional; procedure, shortened: as §1
Mus musculus [13] = assay: Antitumor activity in CF1 mice bearing Ehrlich ascites carcinoma measured as percent ascrit packed cell volume at 50 mg/kg; format: functional; procedure, shortened: as §1
Mus musculus [14] = assay: Antitumor activity in CF1 mice bearing Ehrlich ascites carcinoma measured as percentage inhibition at 50 mg/kg; format: functional; procedure, shortened: as §2
Mus musculus [15] = assay: Antitumor activity in 18 CF1 mice bearing Ehrlich ascites carcinoma measured as survivors on day 9 at 50 mg/kg; 16/18; format: functional
Mus musculus [16] = assay: Antitumor activity in CF1 mice bearing Ehrlich ascites carcinoma measured as ascites volume at 50 mg/kg; format: functional; procedure, shortened: as §1
Mus musculus [17] = assay: Antitumor activity in CF1 mice bearing Ehrlich ascites carcinoma measured as survivors on day 9 at 3 mg/kg; 3/6; format: functional
Mus musculus [18] = assay: Average days survived for treated / average days survived for control at 1 (mg/kg); 10.2/9.2; format: functional
Mus musculus [19] = assay: Antitumor activity in CF1 mice bearing Ehrlich ascites carcinoma measured as survivors on day 9 at 5 mg/kg; 5/5; format: functional
Mus musculus [20] = assay: Antitumor activity in CF1 mice bearing Ehrlich ascites carcinoma measured as percentage inhibition at 3 mg/kg; format: functional; procedure, shortened: as §2
Mus musculus [21] = assay: Anti tumor activity in mice bearing lymphocytic leukemia P-388 at 1 mg/kg; format: functional
Procedure, shortened: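 Male BDF1 mice (20–23 g) were inoculated ip with 1 × 10⁶ P-388 leukemia cells on day 0. Compound was given ip once daily on days 1–14 in 0.05% Tween 80 vehicle, with a vehicle control group and 5-fluorouracil as positive control. Activity was scored as % T/C, average days survived treated/control, with >125% taken as significant.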

CC(=O)NC1=C(Cl)C(=O)c2c(cnn2C(C)=O)C1=O
packed cell volume (Mus musculus [1]): 5.9%
ascites volume (Mus musculus [2]): 2.9 ml mouse-1
inhibition in vivo at 5 mg/kg (Mus musculus [3]): 95.6%
ascites volume (Mus musculus [4]): 0.3 ml mouse-1
Survivors (Mus musculus [5]): 5
packed cell volume (Mus musculus [6]): 45.5%
Survivors (Mus musculus [7]): 4
Survivors (Mus musculus [8]): 4
packed cell volume (Mus musculus [9]): 31.7%
inhibition (Mus musculus [10]): inactive
inhibition in vivo at 8 mg/kg (Mus musculus [11]): 25.5%
ascites volume (Mus musculus [12]): 0.75 ml mouse-1

Sc1ncnc2nc[nH]c12 [MERCAPTOPURINE ANHYDROUS]
packed cell volume (Mus musculus [13]): 10.5%
inhibition in vivo at 50 mg/kg (Mus musculus [14]): 96.3%
Survivors (Mus musculus [15]): 16
ascites volume (Mus musculus [16]): 0.2 ml mouse-1

Cc1noc2c1C(=O)C(Cl)=C(Cl)C2=O
packed cell volume (Mus musculus [1]): 0%
ascites volume (Mus musculus [2]): 0 ml mouse-1
inhibition in vivo at 5 mg/kg (Mus musculus [3]): 100%
ascites volume (Mus musculus [4]): 0 ml mouse-1
Survivors (Mus musculus [17]): 3
packed cell volume (Mus musculus [6]): 0%
Average survival (days) (Mus musculus [18]): 10.2
Survivors (Mus musculus [19]): 5
inhibition in vivo at 3 mg/kg (Mus musculus [20]): 100%
T/C (Mus musculus [21]): 111%
